# According to paper PMC8263925 (The Journal of General Physiology, 2021):
# Residue numbers refer to the chain shown, from its start.
# What was measured:
# Hv1 WT [1] = target: T1, Hv1 WT (Homo sapiens, UniProt Q96D96); format: cell-based
# T1 sequence (Q96D96 1-273): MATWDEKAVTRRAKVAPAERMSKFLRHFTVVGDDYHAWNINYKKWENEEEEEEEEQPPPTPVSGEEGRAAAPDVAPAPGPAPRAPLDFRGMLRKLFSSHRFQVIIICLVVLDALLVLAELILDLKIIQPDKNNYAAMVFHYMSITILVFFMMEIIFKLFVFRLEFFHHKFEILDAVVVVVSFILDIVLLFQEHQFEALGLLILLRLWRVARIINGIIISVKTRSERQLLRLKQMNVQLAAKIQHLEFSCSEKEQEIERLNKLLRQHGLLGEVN
# Outline: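 WT channel in inside-out oocyte patches, symmetric pH 6.0, 22 ± 1°C. Holding −40 mV, depolarization to +120 mV; relative depolarization time td/(tr + td) of 0.1, 0.2, 0.3 or 0.5. 50 µM perfused into bath, then washed out. End-pulse current normalized. Decay fitted double-exponentially (τfast, τslow, weights, c∞); recovery fitted single-exponentially. n = 7, 7, 5, 8 per RDT; SEM.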
# Hv1 WT [2] = target: T1, Hv1 WT; test: Inside-out patch, pulsed application of inhibitor to the closed channel; format: cell-based; conditions: for channel inhibition under pulsed conditions: 100 µM pulses
# Outline: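 WT channel, inside-out oocyte patches, pH 6.0. Test compound (100 µM) applied in 3 s pulses while the membrane was held closed at −40 mV, or at 0 mV or −80 mV. Current read after each pulse with a step to +120 mV. Control pulses of a reference Hv1 inhibitor given first to confirm complete washout between depolarizations.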
# Hv1 F150A = target: T2, Hv1 F150A (Homo sapiens, UniProt Q96D96, F150A); test: Inside-out patch time course of inhibition, mutant channel; format: cell-based; conditions: 0.1 µM, SEM, n = 5
# T2 sequence (Q96D96 1-273 F150A): T1 sequence (Q96D96 1-273) with F150A
# Hv1 S181A = test: Inside-out patch time course of inhibition, mutant channel; format: cell-based, human; conditions: 50 µM
# Outline: (§1)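 Xenopus oocytes injected with mutant-channel mRNA 1–3 d earlier, kept at 18°C in ND96. Inside-out patches at 22 ± 1°C in symmetric Mes/TEA solutions, pH 6.0. Held at −40 mV and pulsed to +120 mV at relative depolarization time 0.2 (3 s/15 s). 50 µM perfused into bath. End-pulse current leak- and rundown-corrected. Decay fitted double-exponentially (τfast, τslow, cfast, cslow); washout recovery single-exponentially (τoff).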
# Hv1 R211A = test: as above; format: cell-based, human; conditions: 50 µM
# Outline: as §1
# Hv1 F156A = target: T3, Hv1 F156A (Homo sapiens, UniProt Q96D96, F156A); test: as above; format: cell-based; conditions: 50 µM
# T3 sequence (Q96D96 1-273 F156A): T1 sequence (Q96D96 1-273) with F156A
# Outline: as §1
# Hv1 W207Y = target: T4, Hv1 W207Y (Homo sapiens, UniProt Q96D96, W207Y); test: as above; format: cell-based; conditions: 50 µM
# T4 sequence (Q96D96 1-273 W207Y): T1 sequence (Q96D96 1-273) with W207Y
# Outline: as §1
# Hv1 R208K = target: T5, Hv1 R208K (Homo sapiens, UniProt Q96D96, R208K); test: as above; format: cell-based; conditions: 50 µM; fast component not resolved from slow component
# T5 sequence (Q96D96 1-273 R208K): T1 sequence (Q96D96 1-273) with R208K
# Outline: as §1
# Hv1 WT [3] = target: T1, Hv1 WT; test: Kinetic simulation of HIF-mediated inhibition, four-state model S; conditions: room temperature, closed VSD
# [4] = 50 μM, double-exponential fit, RDT 0.1-0.5
structure (smiles),measurement,setting,value
"Cc1[nH]c(N)nc1CCC(=O)c1cc(F)cc(F)c1 [HIF, 3-(2-amino-5-methyl-1H-imidazol-4-yl)-1-(3,5-difluorophenyl)propan-1-one]","relative contribution of the slow component, cslow / (cfast + cslow)","Hv1 WT [1]; 50 μM, RDT = 0.2",0.51
same,"τfast, time constant of fast component of inhibition",Hv1 WT [1]; [4],< 5 s
same,"τslow, time constant of slow component of inhibition",Hv1 WT [1]; [4],> 40 s
same,"τslow, RDTon = 0.1/τslow, RDTon = 0.5","Hv1 WT [1]; 50 μM, experimental",1.15 ± 0.20
same,"τoff, recovery from inhibition","Hv1 WT [1]; after 50 µM, RDT = 0.2",94 ± 7 s
same,"τoff, time constant of recovery from inhibition","Hv1 WT [1]; after 50 μM, single-exponential fit, RDT 0.1-0.5",≥ 80 s
same,τ of current decay under pulsed application,"Hv1 WT [2]; 100 μM for 3 s pulses, membrane at −40 mV during application, single-exponential",46 ± 4 s
same,channel inhibition under pulsed conditions,Hv1 WT [2]; membrane held at 0 mV,55 ± 3%
same,channel inhibition under pulsed conditions,Hv1 WT [2]; membrane held at −80 mV,33 ± 4%
same,ratio between the peak current and the current at the end of the depolarization step in the presence of the inhibitor,Hv1 F150A,2.5 ± 0.5
same,higher inhibition vs WT,Hv1 S181A,7%
same,reduction in τslow vs WT,Hv1 S181A,26%
same,higher inhibition (decreased steady-state remaining current) vs WT,Hv1 R211A,15%
same,reduction in τslow vs WT,Hv1 R211A,64%
same,effect of mutation on inhibition,Hv1 F156A,did not result in any significant change
same,reduction of the extent of inhibition vs WT,Hv1 W207Y,38%
same,τslow,Hv1 W207Y,> 200 s
same,extent of inhibition compared with WT,Hv1 R208K,slightly increased
same,energy barriers to cross in and out of site 2,Hv1 WT [3],~20 kcal/mol
